# CHO parental Ca = counter-screen: ATP calcium response change in parental CHO cells. parental CHO-K1, ATP-induced calcium, Fluo-8 fluorescence. inhibition, % at 5.6 µM. 0.63% of 330,000 active. AID 463079;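 active means inhibition above that plate's mean sample inhibition plus 3 SD, cut at about 26% in these data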;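 further: 0% = ATP-challenged DMSO wells and 100% = DMSO wells without ATP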
#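 Material: Parental CHO cells | Reagent: ATP | Compound dosing: Single nominal dose of 5.6 µM per compound | Detection: Intracellular calcium via Fluo-8 no-wash fluorescent dye | Read-out: % inhibition of ATP-induced calcium mobilization | Benchmarks: Low control ATP plus DMSO, high control DMSO only | Replicates: Singlicate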
# NTR1 agonist = activates human neurotensin receptor 1. NTR1-U2OS beta-arrestin-GFP spot imaging, agonist mode. activation, % at 20 µM. 0.17% of 330,000 active;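 active means activation at or above 40% of the spot to cytoplasm intensity ratio, with at least 20 cells analyzed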;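 further: 0% = DMSO without peptide and 100% = 100 nM NTR1 peptide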
# OX1R antag-1 = blocks the human orexin 1 receptor; O43613; CHO/OX1R cells, Fluo-8 calcium fluorescence, orexin A; inhibition, % at 5 µM; 0.43% of 330,000 active;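 active means inhibition above its plate's threshold, mean inhibition of all tested compounds on the plate plus 3 SD, cut at about 37% in these data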;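 further: 0% = orexin A challenge wells and 100% = SB-334867-A antagonist wells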
# OX1R antag-2 = antagonists of human orexin 1 receptor (OX1R); O43613; OX1R-expressing cells, FRET antagonist read-out; inhibition, % at 6.6 µM; 1.8% of 330,000 active; AID 485270; in the data active means inhibition mostly above about 38%, no sharp cut-off; inactive means mostly below about 40%;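 further: 0% = agonist challenge alone and 100% = reference antagonist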
# TAAR1 agonist = human TAAR1 agonism. Q96RJ0. CHO RD-HGA16 TAAR1, Fluo-8 calcium fluorescence; vehicle wells 0%, saturating PEA agonist 100%. activation, % at 3 µM. 0.99% of 360,000 active. AID 624467;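 active means activation above the mean activation of all test compounds in the run plus 3 SD, cut at about 38% in these data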
# Target sequence (Q96RJ0 whole entry, looked up): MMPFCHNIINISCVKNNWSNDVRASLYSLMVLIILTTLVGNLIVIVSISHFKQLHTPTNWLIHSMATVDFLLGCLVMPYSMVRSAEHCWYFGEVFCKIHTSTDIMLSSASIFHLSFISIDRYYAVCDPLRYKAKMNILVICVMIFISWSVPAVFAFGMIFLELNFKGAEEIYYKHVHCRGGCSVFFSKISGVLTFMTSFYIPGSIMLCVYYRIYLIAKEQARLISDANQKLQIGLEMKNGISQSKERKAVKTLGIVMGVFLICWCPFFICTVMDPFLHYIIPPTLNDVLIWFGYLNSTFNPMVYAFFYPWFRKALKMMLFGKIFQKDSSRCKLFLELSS
#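 Assay system: CHO-derived RD-HGA16 cells with stable Gα16 and human TAAR1; timing: 17-24 h seeding, 75 min 37 °C dye, 30 min RT; read-out: % activation from peak over basal fluorescence ratio, DMSO-to-PEA scaled; measured by: kinetic Fluo-8 calcium fluorescence; benchmarks: low control DMSO, high control PEA (EC100); doses: 3 µM single concentration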
# TAAR1 antagonist = antagonists of human TAAR1; AID 624466; Q96RJ0; CHO RD-HGA16 TAAR1, Fluo-8 calcium fluorescence, antagonist; 1.5% of 360,000 active; inhibition, % at 3 µM;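 active means inhibition above a per-plate cutoff, the mean inhibition of test compounds on that plate plus 3 SD, cut at about 49% in these data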;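 further: 0% = DMSO plus EC80 beta-PEA response and 100% = DMSO alone without agonist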
#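 Material: CHO RD-HGA16 cells bearing hTAAR1; compound dosing: one-point dosing, 3 µM nominal final; schedule: dye loading 75 min at 37 °C, then 30 min room temperature; measured by: calcium fluorescence with Fluo-8; control set: vehicle and agonist controls; replication: n of 1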
# TAAR1 ag conf = human TAAR1 agonism, confirmed; 82% of 2,400 active; shares compounds with TAAR1 agonist; CHO RD-HGA16 TAAR1, Fluo-8 calcium fluorescence; scaled: DMSO 0%, maximal phenethylamine 100%; activation, % at 3 µM; AID 651783;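 active means activation above a cutoff set at the run's mean compound activation plus 3 SD, cut at about 39% in these data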
# Ga16 ag counter = counter-screen for TAAR1 agonists: nonselective agonists in parental cells; shares compounds with TAAR1 agonist; CHO-Ga16 parental, Fluo-8 calcium fluorescence; normalized to maximal ATP response, DMSO zero; activation, % at 3 µM; 50% of 2,400 active; AID 651787;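 active means activation above the run cutoff, the mean activation over all tested wells plus 3 SD, cut at about 12% in these data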;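 further: 0% = DMSO wells and 100% = maximal ATP response on the peak over basal ratio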
# TAAR1 desens = TAAR1 response desensitization, agonist counter-screen; shares compounds with TAAR1 agonist; CHO RD-HGA16 hTAAR1, Fluo-8 calcium, beta-PEA response inhibition; inhibition, % at 3 µM; 46% of 2,400 active; AID 651951;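 active means inhibition above the run cutoff, the mean inhibition of all test compounds plus 3 SD, cut at about 49% in these data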;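 further: beta-PEA stimulus applied at its EC80; loss of beta-PEA calcium signal after compound pretreatment read as receptor desensitization; 0% = DMSO with beta-PEA at EC80 and 100% = DMSO alone without agonist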
# Ga16 antag count = nonselective Ga16 antagonist in TAAR1 agonist counter-screen. inhibition, % at 3 µM. 39% of 2,400 active. shares compounds with TAAR1 agonist. CHO-Ga16 ATP-induced calcium, Fluo-8 fluorescence;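 active means inhibition above the plate's mean compound inhibition plus 3 SD, computed per plate, cut at about 22% in these data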;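 further: 0% = EC80 ATP with DMSO and 100% = DMSO wells without ATP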
# Numbers without * were called inactive; · = no result given. Hits are enriched below; roughly 4% of the tested compounds scored in any of these assays.
SMILES,CHO parental Ca,NTR1 agonist,OX1R antag-1,OX1R antag-2,TAAR1 agonist,TAAR1 antagonist,TAAR1 ag conf,Ga16 ag counter,TAAR1 desens,Ga16 antag count
C=CCNCCCOc1ccc(C(C)(C)c2ccccc2)cc1,-5,2,-17,1,61*,-6,90*,25*,64*,17
NC(=O)c1cc(-c2csc(NCCc3ccccc3)n2)ccc1O,-16,-1,-17,15,49*,-11,46*,6,21,19
COc1ccccc1CN1CC(C(=O)N(C)CCc2ccccn2)CCC1=O (stereo unspecified),·,·,·,·,1,-16,·,·,·,·
O=C(C1CC1)N1CCc2cc(S(=O)(=O)NCc3ccccc3)ccc21,4,0,-16,18,68*,37,5,8,15,18
COc1ccc(NC(=O)Cn2nnc(-c3ccccc3F)n2)cc1Cl,-2,2,-9,13,57*,38,19,2,9,18
Cc1cc(C)nc(/N=C(\N)Nc2ccc(OCCC(C)C)cc2)n1,68*,8,94*,5,145*,103*,127*,103*,105*,93*
O=S1(=O)N[C@@H](Cc2ccccc2)COc2cccc(NCCO)c21,·,·,·,·,0,14,·,·,·,·
COCCNC(=O)c1c(N)[nH]c(C(=O)c2ccc(Br)cc2)c1-c1ccc(Br)cc1,·,·,·,·,0,1,·,·,·,·
COc1n[nH]c(C(=O)Nc2cc(Cl)ccc2Cl)c1[N+](=O)[O-],-18,0,-1,26,4,-23,·,·,·,·
O=C(CSc1nnc(CNc2ccccc2)o1)N1CCc2ccccc21,13,4,2,20,74*,75*,10,9,14,13
CCOC(=O)C1=CCC(c2ccccc2)N(S(=O)(=O)c2ccccc2C)C1 (stereo unspecified),·,·,·,·,4,8,·,·,·,·
COc1cccc(C(c2sc3nc(C)nn3c2O)N2CCc3ccccc3C2)c1 (stereo unspecified),-13,-1,-22,16,54*,-12,56*,2,22,8
O=C(c1ccco1)N1CCN(Cc2cc(=O)oc3cc(O)ccc23)CC1,-8,-1,6,0,1,-2,·,·,·,·
OCCC1CN(Cc2ccc3cccc(F)c3n2)CCN1Cc1ccccc1 (stereo unspecified),-17,0,-18,-1,-1,-11,·,·,·,·
OC(CNCCc1ccc(C(F)(F)F)cc1)COc1cccc2ccccc12 (stereo unspecified),25,13,2,8,60*,22,60*,29*,64*,44*
CCOC(=O)C1=C(N)n2c(s/c(=C/c3ccco3)c2=O)=C(C(=O)OC)C1c1ccco1 (stereo unspecified),10,·,4,4,68*,33,72*,30*,51*,40*
O=C(CCc1ccccc1)NNC(=S)NC(=O)c1ccccc1,-2,0,-2,-3,88*,17,75*,56*,34,25*
COc1cccc(Nc2nc(C(N)CO)cs2)n1 (stereo unspecified),·,·,·,·,20,-29,·,·,·,·
O=C(NCc1nnc(SCC(=O)N2CCCC2)o1)c1ccccc1,0,-1,-5,28,1,-1,·,·,·,·
Cc1nc(C(=O)NCCO)cc2c1[nH]c1ccccc12,·,0,·,·,0,-1,·,·,·,·
CC(C)NC(=O)Cn1cc(C(=O)C(=O)N2CCOCC2)c2ccccc21,5,0,-10,44,0,5,·,·,·,·
O=C(NCCc1ccccc1)c1ccc2c(c1)OCCCO2,2,0,-12,35,46*,-1,60*,0,11,2
O=C(CCCCl)N1CCc2[nH]c3ccccc3c2C1,·,1,·,·,89*,87*,97*,0,92*,8
CCCC1CC(C(=O)Nc2ccccc2)C(=O)O1 (stereo unspecified),0,-1,-3,26,-2,2,·,·,·,·
COc1ccc(C2/C=C\CN(C(=O)Nc3ccccc3)CC(=O)N2Cc2ccc(F)cc2)cc1 (stereo unspecified),-33,4,-25,20,16,7,·,·,·,·
SMILES,CHO parental Ca,NTR1 agonist,OX1R antag-1,OX1R antag-2,TAAR1 agonist,TAAR1 antagonist,TAAR1 ag conf,Ga16 ag counter,TAAR1 desens,Ga16 antag count
Cc1cc(C)c2c(=O)n(CC(=O)Nc3cccc(F)c3)sc2n1,22,3,6,17,70*,72*,95*,54*,88*,60*
COc1ccc(C(=O)NCCS(=O)(=O)NCCc2ccccc2)cc1,-25,-1,-14,6,48*,16,72*,2,33,6
CC(C)c1cc(=O)oc2c3c4c(cc12)CCCN4CCC3,-21,0,-19,37,1,14,·,·,·,·
COC(=O)CSc1nc(N)c2c3c(sc2n1)CCCC3,-6,-1,-4,34,10,-8,·,·,·,·
CCN=C1S/C(=C\c2ccc(N3CCOCC3)cc2C)C(=O)N1CC,-8,0,-9,17,3,12,·,·,·,·
COC(=O)c1ccc(-c2ccc(CNCC(O)c3ccccc3)o2)cc1 (stereo unspecified),-17,0,-17,12,39*,2,26,5,14,5
COc1ccc(-c2cc(C(=O)NCC(C)C)no2)cc1,-6,2,-7,20,72*,42,-1,2,77*,20
COC(=O)c1ccc(Nc2ccc3nonc3c2[N+](=O)[O-])cc1,-3,2,-3,5,2,-4,·,·,·,·
CN(Cc1ccccc1)C(=O)[C@@H]1CCCN1S(=O)(=O)c1ccc(Cl)cc1,-16,0,-14,19,-1,-9,·,·,·,·
O=C1c2ccccc2NC(c2cc(Cl)cc(Cl)c2O)N1CCc1ccccn1 (stereo unspecified),·,·,·,·,8,-13,·,·,·,·
COc1ccc(CN2C(=O)[C@@H]3Cc4c([nH]c5ccccc45)C(C)(C)N3C2=O)cc1,-3,9,-13,6,5,30,·,·,·,·
